In ChEMBL document CHEMBL5029154, “Design, Synthesis, and Biological Evaluation of Organic Nitrite (NO2-) Donors as Potential Anticerebral Ischemia Agents” (J Med Chem, 2021):
Activity calls are given as the source filed them. The calls are words filed in the database; no cut-off is given here.

What was measured:
[1] = Neuroprotective activity against in OGD/R-induced rat cortical neuron apoptosis assessed as early apoptotic cells pretreated at 1.8 uM for 24 hrs followed by subjected to OGD for 2 hrs measured after 24 hrs under normoxic condition by PI/FITC-H staining based flow cytometry (reference value: 58.46%); format: functional, Cortical neurone
[2] = Toxicity in Sprague-Dawley rat assessed as effect on blood pressure at 950 microg/kg, iv measured upto 24 hrs; format: organism-based; conditions: in vivo, 0.95 mg/kg, dose 950 µg/kg
Outline: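 Male Sprague-Dawley rats (12 weeks, 200−220 g, SPF housing, free chow and water) received a single iv tail-vein injection of test compound or vehicle control, n = 3 per group, followed by blood pressure measurement.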

Rattus norvegicus [3] = experiment: Neuroprotective activity against middle cerebral artery occlusion-induced ischemia-reperfusion injury Sprague-Dawley rat model assessed as decrease in neurologic deficit scores at 95 to 9500 microg/kg, iv treated immediately reperfusion in presence of PTIO measured after 24 hrs; format: functional, organism-based; conditions: dose 95-9500 µg/kg
Outline: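 Male SD rats (12 weeks, 200–220 g; N = 8/group) underwent MCAO under […] (350 mg/kg) using a nylon intraluminal suture for 2 h, then reperfusion. Compound (95, 950 or 9500 μg/kg) was given iv immediately after reperfusion; where used, PTIO 1 mg/kg iv was given 30 min before. At 24 h, blinded scoring covered Longa neurological deficit, TTC infarct area/whole area, and edema from wet/dry brain weight (105 °C, 24 h).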

Rattus norvegicus [4] = experiment: Neuroprotective activity against middle cerebral artery occlusion-induced ischemia-reperfusion injury Sprague-Dawley rat model assessed as increase in NQO1 expression in cerebral ischemic penumbra at 950 microg/kg, iv treated immediately reperfusion measured after 24 hrs; format: functional, organism-based; conditions: dose 950.0 µg/kg
Outline: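 MCAO rat brain paraffin sections (3 μm) were blocked with 10% goat serum and stained by IHC for NQO-1 and HO-1 (1:200) and phospho-Nrf2 (1:100), with DAB detection and rabbit IgG as negative control. Average optical density of positive cells was scored blinded over five fields per sample.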

Structure (SMILES): O=C(/C(=C/c1ccccc1)C[N+](=O)[O-])c1ccccc1
- Activity [1]: 7.21%
- Activity [2]: Non-Toxic
- Activity (Rattus norvegicus [3]): inactive
- Activity (Rattus norvegicus [4]): Active
